In ChEMBL document CHEMBL3871264, “Design of a novel thiophene inhibitor of 15-lipoxygenase-1 with both anti-inflammatory and neuroprotective properties” (Eur J Med Chem, 2016):
Activity calls are given as the source filed them. The calls are words filed in the database; no cut-off is given here.

What was measured:
[1] = target: T1, Polyunsaturated fatty acid lipoxygenase ALOX15 (Mus musculus) (UniProt P39654); assay: Inhibition of 15-LOX-1 in mouse HT22 cells assessed as inhibition of glutamate-induced lipid peroxidation at 10 uM incubated for 6 to 7 hrs by BODIPY 581/591 C11 staining based FACS analysis; format: cell-based; settings: HT-22
T1 sequence (whole entry): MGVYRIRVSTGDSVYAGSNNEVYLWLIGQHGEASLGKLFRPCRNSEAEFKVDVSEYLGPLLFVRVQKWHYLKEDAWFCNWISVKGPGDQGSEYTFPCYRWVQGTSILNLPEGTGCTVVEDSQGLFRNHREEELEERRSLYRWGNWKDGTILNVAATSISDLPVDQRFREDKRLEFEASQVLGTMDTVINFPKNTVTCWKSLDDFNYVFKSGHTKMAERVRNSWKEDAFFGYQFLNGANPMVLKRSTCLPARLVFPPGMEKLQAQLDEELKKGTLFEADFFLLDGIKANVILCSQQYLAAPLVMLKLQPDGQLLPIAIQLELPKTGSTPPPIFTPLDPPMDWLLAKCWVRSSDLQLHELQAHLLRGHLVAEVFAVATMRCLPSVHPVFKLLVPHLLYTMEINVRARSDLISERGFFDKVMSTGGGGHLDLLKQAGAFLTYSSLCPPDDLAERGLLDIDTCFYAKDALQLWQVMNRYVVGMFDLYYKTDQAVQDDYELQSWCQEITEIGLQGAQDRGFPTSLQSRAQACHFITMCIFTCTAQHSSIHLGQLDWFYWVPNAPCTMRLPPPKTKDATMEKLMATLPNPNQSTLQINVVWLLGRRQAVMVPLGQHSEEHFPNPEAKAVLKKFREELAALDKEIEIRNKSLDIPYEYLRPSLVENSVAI
Summary of the method: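 HT-22 cells were seeded at 5x10^4 per well and incubated overnight. They were then exposed to 4 mM glutamate in DMEM/10% FCS, with or without 10 µM test inhibitor or 1 µM PD146176, for 6-7 h or 14-16 h. Cells were stained with BODIPY 581/591 C11 at 2 µM final for 1 h at 37 °C. The red-to-green fluorescence shift was read by flow cytometry (488 nm excitation). At least 3 experiments were run, each in triplicate.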

[2] = target: T1, Polyunsaturated fatty acid lipoxygenase ALOX15 (Mus musculus); assay: Inhibition of 15-LOX-1 in mouse HT22 cells assessed as protection against glutamate-induced cell impedance at 10 uM incubated up to 8 hrs following glutamate challenge measured up to 20 hrs by real time cell viability assay; format: cell-based; settings: HT-22
Summary of the method: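 HT-22 cells were seeded at 8x10^3 per well, incubated overnight, then given 4 mM glutamate. Inhibitor was either co-applied (1-20 µM; PD146176 at 1 µM) or added at 10 µM 2, 4, 6 or 8 h after glutamate. Impedance was recorded in real time for 16-20 h, with cell index normalized just before glutamate addition.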

[3] = target: T1, Polyunsaturated fatty acid lipoxygenase ALOX15 (Mus musculus); assay: Inhibition of 15-LOX-1 in C57bl/6 mouse precision-cut lung slices assessed as reduction in LPS-stimulated IL-6 mRNA expression level at 5 uM incubated for 20 hrs followed by LPS stimulation for 4 hrs in presence of linoleic acid by RT-qPCR analysis
Summary of the method: (§1)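 Lung slices, 250 μm, were cut from agarose-filled lungs of male C57bl/6 mice aged 8-10 weeks and cultured at 37 °C in 5% CO2 in supplemented DMEM, 3 slices per well. Inhibitor was given for 20 h with 10 μM linoleic acid. For the last 4 h, 10 ng/ml LPS plus 10 ng/ml IFNγ were added. Read-out was RT-qPCR (10 ng cDNA, GAPDH assay included), in duplicate or triplicate wells, as fold change versus LPS/linoleic acid control, with 4-6 independent experiments.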

[4] = target: T1, Polyunsaturated fatty acid lipoxygenase ALOX15 (Mus musculus); assay: Inhibition of 15-LOX-1 in mouse HT22 cells assessed as inhibition of glutamate-induced superoxide production in mitochondria at 10 uM incubated for 14 to 16 hrs by mitoSOX staining based FACS analysis; settings: HT-22
Summary of the method: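 HT-22 cells were seeded at 5x10^4 per well and incubated overnight. They were then given 4 mM glutamate with or without 10 µM inhibitor or 1 µM PD146176 for 14-16 h. Cells were stained with MitoSOX at 2.5 µM final for 30 min at 37 °C, and fluorescence intensity was measured by flow cytometry (488 nm excitation). At least 3 experiments were run, each in triplicate.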

[5] = target: T1, Polyunsaturated fatty acid lipoxygenase ALOX15 (Mus musculus); assay: Inhibition of 15-LOX-1 in C57bl/6 mouse precision-cut lung slices assessed as reduction in LPS-stimulated IL-12b mRNA expression level at 5 uM incubated for 20 hrs followed by LPS stimulation for 4 hrs in presence of linoleic acid by RT-qPCR analysis; summary of the method: as §1
[6] = target: T1, Polyunsaturated fatty acid lipoxygenase ALOX15 (Mus musculus); assay: Inhibition of 15-LOX-1 in C57bl/6 mouse precision-cut lung slices assessed as reduction in LPS-stimulated IL-6 mRNA expression level at 50 uM incubated for 20 hrs followed by LPS stimulation for 4 hrs in presence of linoleic acid by RT-qPCR analysis; summary of the method: as §1
[7] = target: T1, Polyunsaturated fatty acid lipoxygenase ALOX15 (Mus musculus); assay: Inhibition of 15-LOX-1 in C57bl/6 mouse precision-cut lung slices assessed as reduction in LPS-stimulated IL-8 mRNA expression level at 50 uM incubated for 20 hrs followed by LPS stimulation for 4 hrs in presence of linoleic acid by RT-qPCR analysis; summary of the method: as §1
[8] = target: T2, Polyunsaturated fatty acid lipoxygenase ALOX15 (Homo sapiens) (UniProt P16050); assay: Competitive inhibition of human 15-LOX-1 assessed as apparent Vmax at 15 uM by Lineweaver-Burk plot analysis (reference value: 1.6 +/- 0.2 10^-4abs/s)
T2 sequence (whole entry): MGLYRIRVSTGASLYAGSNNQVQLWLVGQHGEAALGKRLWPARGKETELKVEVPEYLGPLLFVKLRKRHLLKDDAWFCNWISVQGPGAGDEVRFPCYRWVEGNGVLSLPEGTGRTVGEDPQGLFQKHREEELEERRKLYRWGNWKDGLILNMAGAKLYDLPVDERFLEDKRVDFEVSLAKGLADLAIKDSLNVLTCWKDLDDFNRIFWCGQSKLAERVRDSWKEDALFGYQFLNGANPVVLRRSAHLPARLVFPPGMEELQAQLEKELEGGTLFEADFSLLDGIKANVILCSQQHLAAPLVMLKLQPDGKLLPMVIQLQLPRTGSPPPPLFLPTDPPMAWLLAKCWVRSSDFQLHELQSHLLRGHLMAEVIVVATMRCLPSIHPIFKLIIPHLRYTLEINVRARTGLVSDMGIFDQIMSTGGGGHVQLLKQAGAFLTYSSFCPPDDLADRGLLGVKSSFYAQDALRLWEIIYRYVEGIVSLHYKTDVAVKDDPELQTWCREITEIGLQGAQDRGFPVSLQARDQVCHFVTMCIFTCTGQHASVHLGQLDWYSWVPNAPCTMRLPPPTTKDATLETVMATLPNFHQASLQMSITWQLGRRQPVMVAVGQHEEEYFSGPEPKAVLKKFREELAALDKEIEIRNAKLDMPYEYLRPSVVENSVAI
Summary of the method: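 Purified enzyme activity was read as UV absorbance at 234 nm of the product formed from linoleic acid substrate, in 96-well format. Substrate-dependence runs were done with and without inhibitor. Apparent Km and Vmax were derived from Lineweaver-Burk plots.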

inhibition [1]: Active
inhibition [3]: Active
inhibition [4]: Active
inhibition [5]: Active
inhibition [6]: 50%
inhibition [7]: 50%
Vmax(app) [8]: 1.6 ×10⁻⁴ abs/s
SMILES: CCCCNC(=O)c1cc(-c2ccccc2)sc1N
inhibition [2]: Active
